According to ChEMBL document CHEMBL1772999, “Synthesis and biological evaluation of 2,4,5-substituted pyrimidines as a new class of tubulin polymerization inhibitors” (J Med Chem, 2011):
Activity calls are given as the source filed them. No cut-off for these calls is given here.

Columns and labels:
Tubulin = Tubulin (Sus scrofa, UniProt P02554+P02550); experiment: Inhibition of pig brain tubulin polymerization by spectrophotometry
Summary of the method: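 Pig brain microtubule protein from three assembly/disassembly cycles, tubulin purified by phosphocellulose chromatography. Polymerization in PEM buffer (100 mM PIPES, 1 mM EGTA, 1 mM MgCl2) with 1 mM GTP and 5% glycerol at 37 °C, followed by light scattering at 340 nm.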

Bel-7402 = experiment: Antiproliferative activity against human Bel7402 cells after 72 hrs by sulforhodamine B assay; assay type: functional, cell-based; settings: Bel-7402, 72 h
Summary of the method: (§1)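 SRB survival assay: cells seeded in 96-well plates, exposed to a range of compound concentrations for 72 h, fixed with 10% TCA 1 h at 4 °C, stained with 0.4% (w/v) SRB 20 min at room temperature, washed with 1% acetic acid, dye solubilized in 10 mM Tris, absorbance at 510 nm.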

Tubulin (Sus scrofa) = Tubulin (Sus scrofa) (UniProt P02554+P02550); experiment: Displacement of colchicine from pig brain tubulin at 25 uM after 60 mins by fluorescence assay
Sequence of Tubulin (Sus scrofa) (P02550 whole entry, looked up): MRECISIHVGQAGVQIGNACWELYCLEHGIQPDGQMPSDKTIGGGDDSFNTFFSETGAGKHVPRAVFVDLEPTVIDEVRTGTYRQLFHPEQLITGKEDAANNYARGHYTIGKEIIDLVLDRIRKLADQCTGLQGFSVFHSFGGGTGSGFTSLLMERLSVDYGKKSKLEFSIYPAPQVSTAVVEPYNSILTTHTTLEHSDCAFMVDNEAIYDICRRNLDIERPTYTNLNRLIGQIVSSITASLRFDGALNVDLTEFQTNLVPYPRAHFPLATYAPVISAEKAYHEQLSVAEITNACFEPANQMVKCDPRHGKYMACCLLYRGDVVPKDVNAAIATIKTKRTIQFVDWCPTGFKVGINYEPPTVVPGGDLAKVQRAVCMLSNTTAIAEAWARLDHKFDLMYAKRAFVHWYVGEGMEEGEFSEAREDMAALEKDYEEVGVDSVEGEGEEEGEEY
Sequence of Tubulin (Sus scrofa) (P02554 whole entry, looked up): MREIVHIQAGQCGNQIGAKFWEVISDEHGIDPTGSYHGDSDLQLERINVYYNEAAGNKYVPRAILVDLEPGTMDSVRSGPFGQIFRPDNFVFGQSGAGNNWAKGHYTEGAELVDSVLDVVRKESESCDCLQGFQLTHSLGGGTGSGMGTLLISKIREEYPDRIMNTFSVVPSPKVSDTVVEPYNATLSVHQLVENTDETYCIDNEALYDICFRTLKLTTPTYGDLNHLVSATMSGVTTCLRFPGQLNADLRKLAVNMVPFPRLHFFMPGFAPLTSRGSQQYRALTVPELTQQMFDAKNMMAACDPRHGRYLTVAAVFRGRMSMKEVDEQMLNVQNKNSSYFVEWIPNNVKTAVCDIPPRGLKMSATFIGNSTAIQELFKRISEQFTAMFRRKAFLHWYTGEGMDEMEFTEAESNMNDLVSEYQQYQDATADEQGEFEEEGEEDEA
Summary of the method: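 Tubulin (3 μM) preincubated with colchicine (3 μM) 30 min at 37 °C, then compound added (0–25 μM). Fluorescence spectra (excitation 365 nm, emission 435 nm) recorded after 60 min at 37 °C, buffer blank subtracted.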

A-431 = experiment: Antiproliferative activity against human A431 cells after 72 hrs by sulforhodamine B assay; assay type: functional, cell-based; settings: A-431, 72 h; summary of the method: as §1
SK-OV-3 = experiment: Antiproliferative activity against human SKOV3 cells after 72 hrs by sulforhodamine B assay; assay type: functional, cell-based; settings: SK-OV-3, 72 h; summary of the method: as §1
HT-29 = experiment: Antiproliferative activity against human HT-29 cells after 72 hrs by sulforhodamine B assay; assay type: functional, cell-based; settings: HT-29, 72 h; summary of the method: as §1
NCI-H460 = experiment: Antiproliferative activity against human NCI-H460 cells after 72 hrs by sulforhodamine B assay; assay type: functional, cell-based; settings: NCI-H460, 72 h; summary of the method: as §1
A549 = experiment: Antiproliferative activity against human A549 cells after 72 hrs by sulforhodamine B assay; assay type: functional, cell-based; settings: A549, 72 h; summary of the method: as §1
KB = experiment: Cell cycle arrest in human KB cells assessed as accumulation of cells at G2/M phase after 24 hrs by propidium iodide-based FACScan; assay type: functional
Summary of the method: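 Subconfluent KB cells exposed to a range of concentrations for 24 h. Adherent plus detached cells collected by trypsinization, fixed overnight in 70% ethanol, stained 30 min at 37 °C with propidium iodide 50 μg/mL plus DNase-free RNase A 50 μg/mL. 10000 cells per group analyzed by flow cytometry.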

Row | Structure (SMILES) | IC50 (Tubulin) [nM] | IC50 (Bel-7402) [nM] | Activity (Tubulin (Sus scrofa)) | IC50 (A-431) [nM] | IC50 (SK-OV-3) [nM] | IC50 (HT-29) [nM] | IC50 (NCI-H460) [nM] | IC50 (A549) [nM] | EC50 (KB) [nM]
1 | CCN(C)c1ccc(-c2cnc(N)nc2-c2ccccc2O)cc1 | 2350 |  |  |  |  |  |  |  | 
2 | CC(=O)O[C@H]1C(=O)[C@@]2(C)[C@H]([C@H](OC(=O)c3ccccc3)[C@]3(O)C[C@H](OC(=O)[C@H](O)[C@@H](NC(=O)c4ccccc4)c4ccccc4)C(C)=C1C3(C)C)[C@]1(OC(C)=O)CO[C@@H]1C[C@@H]2O [PACLITAXEL] |  |  |  | 9.2 | 14.5 | 6.1 | 14.6 |  | 2
3 | CCC1=C[C@@H]2CN(C1)Cc1c([nH]c3ccccc13)[C@@](C(=O)OC)(c1cc3c(cc1OC)N(C)[C@H]1[C@@](O)(C(=O)OC)[C@H](OC(C)=O)[C@]4(CC)C=CCN5CC[C@]31[C@@H]54)C2 [VINORELBINE] |  |  | inactive | 60 | 26.7 | 11.9 | 43.7 | 64.6 | 6
4 | CCn1ccc2cc(-c3cnc(N)nc3-c3ccc(OC)cc3O)ccc21 | > 50000 | > 10000 |  |  |  |  |  |  | 
5 | COc1cc2c(c(OC)c1OC)-c1ccc(OC)c(=O)cc1[C@@H](NC(C)=O)CC2 [COLCHICINE] |  | 40 |  | 53.2 | 71.2 | 21.9 | 50.6 | 37 | 10
6 | Nc1ncc(-c2ccc(N3CCCC3)cc2)c(-c2ccccc2O)n1 | > 50000 | > 10000 |  |  |  |  |  |  | 
7 | CCn1ccc2cc(-c3cnc(N)nc3-c3cc(OC)ccc3O)ccc21 | > 50000 | > 10000 |  |  |  |  |  |  | 
8 | Nc1ncc(-c2ccc(CN3CCOCC3)cc2)c(-c2ccccc2O)n1 | > 50000 | > 10000 |  |  |  |  |  |  | 
9 | CCn1ccc2ccc(-c3cnc(N)nc3-c3ccccc3O)cc21 | > 50000 | > 10000 |  |  |  |  |  |  | 
10 | CN1CCN(Cc2ccc(-c3cnc(N)nc3-c3ccccc3O)cc2)CC1 | > 50000 | > 10000 |  |  |  |  |  |  | 
11 | CCn1ccc2cc(-c3cnc(N)nc3-c3ccc(OC)c(OC)c3O)ccc21 | > 50000 | > 10000 |  |  |  |  |  |  | 

The remaining lines, values ahead:

Row | IC50 (Tubulin) [nM] | IC50 (Bel-7402) [nM] | Activity (Tubulin (Sus scrofa)) | IC50 (A-431) [nM] | IC50 (SK-OV-3) [nM] | IC50 (HT-29) [nM] | IC50 (NCI-H460) [nM] | IC50 (A549) [nM] | EC50 (KB) [nM] | Structure (SMILES)
12 | > 50000 | > 10000 |  |  |  |  |  |  |  | Nc1ncc(-c2ccc(N3CCOCC3)cc2)c(-c2ccccc2O)n1
13 | 790 | 16 | Active | 20.3 | 32 | 28.2 | 19 | 62 | 20 | CCn1ccc2cc(-c3cnc(N)nc3-c3ccccc3O)ccc21
14 | > 50000 | > 10000 |  |  |  |  |  |  |  | Nc1ncc(-c2ccc3[nH]ccc3c2)c(-c2ccccc2O)n1
15 | > 50000 | > 10000 |  |  |  |  |  |  |  | Nc1ncc(-c2ccc(N3CCCCC3)cc2)c(-c2ccccc2O)n1
16 | > 50000 | > 10000 |  |  |  |  |  |  |  | CCn1ccc2cc(-c3cnc(N)nc3-c3cc(OC)c(OC)cc3O)ccc21
17 | 800 | 10 |  | 45.4 | 56.1 | 41.8 | 25.8 | 70.4 |  | CCn1ccc2cc(-c3cnc(N)nc3-c3cc(F)ccc3O)ccc21
18 | > 50000 | > 10000 |  |  |  |  |  |  |  | CN1CCN(c2ccc(-c3cnc(N)nc3-c3ccccc3O)cc2)CC1
19 | > 50000 | > 10000 |  |  |  |  |  |  |  | Nc1ncc(-c2ccc(CN3CCCCC3)cc2)c(-c2ccccc2O)n1
20 | 920 | 50 |  | 21.7 | 69.2 | 30.8 | 20.5 | 48.2 |  | Cn1ccc2cc(-c3cnc(N)nc3-c3ccccc3O)ccc21
21 | 5570 | 100 |  | 76.6 | 171 | 95.4 | 57 | 241 |  | CCN(CC)c1ccc(-c2cnc(N)nc2-c2ccccc2O)cc1
22 | 5000 | 80 |  | 760 | 760 | 918 | 485 | 1310 |  | CC(C)n1ccc2cc(-c3cnc(N)nc3-c3ccccc3O)ccc21
23 | > 50000 | > 10000 |  |  |  |  |  |  |  | CN(C)Cc1ccc(-c2cnc(N)nc2-c2ccccc2O)cc1
24 | > 50000 | 1000 |  |  |  |  |  |  |  | CCn1ccc2c(-c3cnc(N)nc3-c3ccccc3O)cccc21
25 | > 50000 | 1000 |  |  |  |  |  |  |  | CCn1ccc2cc(-c3cnc(N)nc3-c3ccccc3O)cnc21
